# Assay results taken from ChEMBL document CHEMBL2375304, “Synthesis and anticancer activity of novel 2-pyridyl hexahyrocyclooctathieno[2,3-d]pyrimidine derivatives” (2013).
# Assays:
# Format in all cases: functional
# NCI-H23 [1] = assay: Growth inhibition of human NCI-H23 cells at 10^-5 M after 48 hrs by Sulforhodamine B assay relative to control; conditions: NCI-H23, 48 h, read-out: GI
# Summary of the method: (§1)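 Single-dose primary screen at 10⁻⁵ M across 49 lines. Cells were plated 24 h beforehand, with a TCA-fixed time-zero plate, then exposed 48 h at 37 °C, 5% CO2. Cells were fixed with cold TCA, stained with SRB and read at 515 nm. Percent growth was calculated against time-zero and untreated-control absorbances.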
# HT-29 = assay: Growth inhibition of human HT-29 cells at 10^-5 M after 48 hrs by Sulforhodamine B assay relative to control; conditions: HT-29, 48 h, read-out: GI
# Summary of the method: (§2)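 Single-dose screen at 10⁻⁵ M. Cells are preincubated 24 h at 37 °C in 5% CO2, then exposed to the compound, diluted from a DMSO stock into medium with gentamicin, for 48 h. Adherent cells are fixed with cold TCA (final 10%) and suspension cells with TCA (final 16%). Cells are stained with 0.4% SRB in 1% acetic acid and bound dye is read at 515 nm. Percent growth inhibition is taken against control wells and time-zero plates.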
# K562 [2] = assay: Growth inhibition of human K562 cells at 10^-5 M after 48 hrs by Sulforhodamine B assay relative to control; conditions: K562, 48 h, read-out: GI; summary of the method: as §2
# DU-145 = assay: Growth inhibition of human DU145 cells at 10^-5 M after 48 hrs by Sulforhodamine B assay relative to control; conditions: DU-145, 48 h, read-out: GI; summary of the method: as §2
# HL-60(TB) = assay: Growth inhibition of human HL-60(TB) cells at 10^-5 M after 48 hrs by Sulforhodamine B assay relative to control; conditions: HL-60, 48 h, read-out: GI
# Summary of the method: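 First-stage single-dose screen at 10⁻⁵ M. Cells pre-incubated 24 h at 37 °C, 5% CO2, then exposed to drug for 48 h. Settled cells fixed with TCA (final 16%), SRB-stained and read at 515 nm. Percentage growth inhibition is derived from treated, untreated control and time-zero absorbances.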
# SK-MEL-28 [3] = assay: Growth inhibition of human SK-MEL-28 cells at 10^-5 M after 48 hrs by Sulforhodamine B assay relative to control; conditions: SK-MEL-28, 48 h, read-out: GI; summary of the method: as §1
# CCRF-CEM = assay: Growth inhibition of human CCRF-CEM cells at 10^-5 M after 48 hrs by Sulforhodamine B assay relative to control; conditions: read-out: GI; summary of the method: as §2
# SF-539 = assay: Growth inhibition of human SF539 cells at 10^-5 M after 48 hrs by Sulforhodamine B assay relative to control; conditions: SF-539, 48 h, read-out: GI; summary of the method: as §1
# [4] = Growth inhibition of human HCC2998 cells at 10^-5 M after 48 hrs by Sulforhodamine B assay relative to control; conditions: HCC 2998, 48 h, read-out: GI; summary of the method: as §2
# OVCAR-3 = assay: Growth inhibition of human OVCAR3 cells at 10^-5 M after 48 hrs by Sulforhodamine B assay relative to control; conditions: OVCAR-3, 48 h, read-out: GI; summary of the method: as §1
# 786-0 [5] = assay: Growth inhibition of human 786-0 cells at 10^-5 M after 48 hrs by Sulforhodamine B assay relative to control; conditions: 786-0, 48 h, read-out: GI; summary of the method: as §2
# Malme-3M = assay: Growth inhibition of human MALME-3M cells at 10^-5 M after 48 hrs by Sulforhodamine B assay relative to control; conditions: read-out: GI; summary of the method: as §2
# PC-3 = assay: Growth inhibition of human PC3 cells at 10^-5 M after 48 hrs by Sulforhodamine B assay relative to control; conditions: PC-3, 48 h, read-out: GI; summary of the method: as §1
# M14 = assay: Growth inhibition of human M14 cells at 10^-5 M after 48 hrs by Sulforhodamine B assay relative to control; conditions: M14, 48 h, read-out: GI; summary of the method: as §2
# A549 = assay: Growth inhibition of human A549/ATCC cells after 48 hrs by Sulforhodamine B assay; conditions: A549, 48 h
# Summary of the method: (§3)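 Five-concentration SRB assay using 10-fold or ½-log serial dilutions from a DMSO stock. Exposure is 48 h at 37 °C in 5% CO2 after 24 h preincubation. TCA fixation is followed by SRB staining and a reading at 515 nm. Percentage growth is computed from time-zero, control and treated absorbances. GI50 is the concentration where [(Ti−Tz)/(C−Tz)]×100 = 50, read from the plot against log concentration.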
# K562 [6] = assay: Growth inhibition of human K562 cells after 48 hrs by Sulforhodamine B assay; conditions: K562, 48 h; summary of the method: as §3
# MOLT-4 = assay: Growth inhibition of human MOLT4 cells after 48 hrs by Sulforhodamine B assay; conditions: MOLT-4, 48 h
# Summary of the method: (§4)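 Cells were preincubated 24 h at 37 °C, 5% CO2, and a time-zero plate was TCA-fixed. Five concentrations were made by serial dilution from a DMSO stock (400-fold the top concentration) and incubated 48 h. Adherent cells were fixed with 10% final TCA and suspension cells with 16%. Plates were stained with 0.4% SRB and read at 515 nm. GI50 is the concentration giving 50% reduction in net protein increase versus control.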
# Hs-578T = assay: Growth inhibition of human Hs578T cells after 48 hrs by Sulforhodamine B assay; summary of the method: as §3
# COLO 205 = assay: Growth inhibition of human COLO205 cells after 48 hrs by Sulforhodamine B assay; conditions: COLO 205, 48 h; summary of the method: as §3
# SK-MEL-28 [7] = assay: Growth inhibition of human SK-MEL-28 cells after 48 hrs by Sulforhodamine B assay; conditions: SK-MEL-28, 48 h; summary of the method: as §4
# NCI-H23 [8] = assay: Growth inhibition of human NCI-H23 cells after 48 hrs by Sulforhodamine B assay; conditions: NCI-H23, 48 h; summary of the method: as §4
# 786-0 [9] = assay: Growth inhibition of human 786-0 cells after 48 hrs by Sulforhodamine B assay; conditions: 786-0, 48 h; summary of the method: as §3
# SW-620 = assay: Growth inhibition of human SW620 cells after 48 hrs by Sulforhodamine B assay; conditions: SW-620, 48 h; summary of the method: as §4
# UACC-62 = assay: Growth inhibition of human UACC62 cells after 48 hrs by Sulforhodamine B assay; conditions: UACC-62, 48 h
# Summary of the method: (§5)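 Five-concentration stage in the […]-cell-line panel, using 10-fold or ½-log serial dilutions made from a DMSO stock (400-fold). Cells were preincubated 24 h at 37 °C, then drug-exposed 48 h. A time-zero plate was fixed with TCA at dosing, adherent cells were fixed with cold TCA (10% final), and protein was stained with SRB, absorbance 515 nm. GI50 was where [(Ti−Tz)/(C−Tz)]×100 = 50, from the percent growth vs log concentration plot, expressed as log10 GI50.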
# SNB-75 = assay: Growth inhibition of human SNB75 cells after 48 hrs by Sulforhodamine B assay; conditions: SNB-75, 48 h; summary of the method: as §4
# NCI-H460 = assay: Growth inhibition of human NCI-H460 cells after 48 hrs by Sulforhodamine B assay; conditions: NCI-H460, 48 h; summary of the method: as §4
# UO-31 = assay: Growth inhibition of human UO31 cells after 48 hrs by Sulforhodamine B assay; conditions: UO-31, 48 h; summary of the method: as §5
# HOP-62 = assay: Growth inhibition of human HOP62 cells after 48 hrs by Sulforhodamine B assay; conditions: HOP-62, 48 h; summary of the method: as §3
Compound,inhibition of growth at 10 µM (NCI-H23 [1]) [%],inhibition of growth at 10 µM (HT-29) [%],inhibition of growth at 10 µM (K562 [2]) [%],inhibition of growth at 10 µM (DU-145) [%],inhibition of growth at 10 µM (HL-60(TB)) [%],inhibition of growth at 10 µM (SK-MEL-28 [3]) [%],GI50 (A549) [µM],GI50 (K562 [6]) [µM],GI50 (MOLT-4) [µM],GI50 (Hs-578T) [µM],GI50 (COLO 205) [µM],GI50 (SK-MEL-28 [7]) [µM],GI50 (NCI-H23 [8]) [µM],GI50 (786-0 [9]) [µM],GI50 (SW-620) [µM],GI50 (UACC-62) [µM],GI50 (SNB-75) [µM],GI50 (NCI-H460) [µM],GI50 (UO-31) [µM],GI50 (HOP-62) [µM],further results
NNc1nc(-c2ccncc2)nc2sc3c(c12)CCCCCC3,7.74,13.2,24.7,-30.4,16.4,4.94,,,,,,,,,,,,,,,inhibition of growth at 10 µM (CCRF-CEM): 25.9%; inhibition of growth at 10 µM (SF-539): -14.8%; inhibition of growth at 10 µM [4]: -16%; inhibition of growth at 10 µM (OVCAR-3): -0.84%; inhibition of growth at 10 µM (786-0 [5]): 18.1%; inhibition of growth at 10 µM (Malme-3M): 2.19%; inhibition of growth at 10 µM (PC-3): 7.42%; inhibition of growth at 10 µM (M14): -11.9%
c1ccc(-c2nc(N3CCOCC3)c3c4c(sc3n2)CCCCCC4)nc1,,,,,,,3.55,3.47,3.8,3.39,9.33,11,6.03,11.7,8.91,3.47,7.08,5.89,1.17,9.55,
NNc1nc(-c2ccccn2)nc2sc3c(c12)CCCCCC3,,,,,,,3.16,3.8,3.63,11,5.13,14.8,8.91,5.62,4.57,5.89,12.6,4.17,1.02,8.51,
O=c1[nH]c(-c2ccncc2)nc2sc3c(c12)CCCCCC3,,,,,,,> 100,> 100,> 100,> 100,> 100,> 100,> 100,> 100,> 100,> 100,2.69,> 100,> 100,> 100,
Clc1nc(-c2ccccn2)nc2sc3c(c12)CCCCCC3,17.6,0.67,20.2,77.5,3.98,10.7,,,,,,,,,,,,,,,inhibition of growth at 10 µM (CCRF-CEM): 27.6%; inhibition of growth at 10 µM (SF-539): 2.75%; inhibition of growth at 10 µM [4]: 36.6%; inhibition of growth at 10 µM (OVCAR-3): -7.89%; inhibition of growth at 10 µM (786-0 [5]): 1.61%; inhibition of growth at 10 µM (Malme-3M): 5.75%; inhibition of growth at 10 µM (PC-3): 7.81%; inhibition of growth at 10 µM (M14): 13.2%
O=c1[nH]c(-c2ccccn2)nc2sc3c(c12)CCCCCC3,,,,,,,2.57,1,2.4,6.46,5.89,6.03,11,5.62,4.9,5.5,85.1,1.91,5.89,6.31,
